Tests used:
[1] = Concentration required for inhibition of lipid synthesis in primary cultures of rat hepatocytes; type: functional, cell-based; conditions: Hepatocyte
How it was run: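 Primary hepatocytes from male Sprague-Dawley rats (Seglen isolation), plated at 1.5×10^5 cells/cm² on collagen in serum-containing DMEM, switched to serum-free medium after 4 h, grown overnight to monolayers. Cells incubated 4 h with 0.25 μCi [1-14C]acetate/well (1 Ci/mol final) plus 0, 1, 3, 10, 30, 100 or 300 μM compound. Lipids extracted into scintillant and counted; IC50 taken from lipid synthesis rates.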

Rattus norvegicus [2] = assay: Amount of insulin in obese Zucker rats after 2 weeks of treatment at a dose of 30 mg/kg/day; type: functional
How it was run: (§1)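 Female obese Zucker rats [Crl:(Zuc)-faBR], 400–500 g, given daily oral gavage in 20% EtOH/80% PEG-200 for up to 14 days. After a 6-h fast, serum was collected pretreatment and at day 7 (orbital bleed) and day 14 (cardiac puncture) and stored at -80 °C. Insulin was measured by ELISA. Values are mean ± SEM.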

Rattus norvegicus [3] = assay: Amount of insulin in obese Zucker rats after 2 weeks of treatment at a dose of 100 mg/kg/day; type: functional; how it was run: as §1
Rattus norvegicus [4] = assay: Amount of insulin in obese Zucker rats at pre-treatment at a dose of 3 mg/kg/day; type: functional; how it was run: as §1
Rattus norvegicus [5] = assay: Amount of insulin in obese Zucker rats at pre-treatment at a dose of 30 mg/kg/day; type: functional; how it was run: as §1
Rattus norvegicus [6] = assay: Amount of triglycerides in obese Zucker rats at pre-treatment at a dose of 0 mg/kg/day; type: functional
How it was run: (§2)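 Female Zucker fatty rats [Crl:(Zuc)-faBR], 10–12 weeks old (400–500 g), dosed once daily by oral gavage in 20% EtOH/80% PEG-200 for up to 14 days. After a 6-h fast, serum was taken pre-dose, at day 7 (orbital venous plexus, O2/CO2 anaesthesia) and at day 14 (cardiac puncture), stored at −80 °C, and assayed on a Hitachi 912 automatic analyzer. Mean ± SEM.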

Rattus norvegicus [7] = assay: Amount of triglycerides in obese Zucker rats at pre-treatment at a dose of 3 mg/kg/day; type: functional; how it was run: as §2
Rattus norvegicus [8] = assay: Amount of triglycerides in obese Zucker rats after 1 week of treatment at a dose of 0 mg/kg/day; type: functional; how it was run: as §2
Rattus norvegicus [9] = assay: Amount of nonesterified fatty acids in obese Zucker rats at pre-treatment at a dose of 3 mg/kg/day; type: functional; how it was run: as §2
Rattus norvegicus [10] = assay: Amount of triglycerides in obese Zucker rats after 2 weeks of treatment at a dose of 100 mg/kg/day; type: functional; how it was run: as §2
Rattus norvegicus [11] = assay: Amount of HDL-cholesterol in obese Zucker rats after 1 week of treatment at a dose of 10 mg/kg/day; type: functional
How it was run: (§3)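 Female Zucker fatty rats [Crl:(Zuc)-faBR], 10–12 weeks old (400–500 g), dosed once daily by oral gavage in 20% EtOH/80% PEG-200 (dose volume 0.25% of body weight). Rats were fasted 6 h and bled before dosing and at day 7 (orbital plexus), and at day 14 (cardiac puncture). Serum cholesterol fractions came from Superose 6 gel-filtration lipoprotein profiles (% peak area × serum total cholesterol). Values are mean ± SEM.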

Rattus norvegicus [12] = assay: Amount of nonesterified fatty acids in obese Zucker rats at pre-treatment at a dose of 0 mg/kg/day; type: functional; how it was run: as §2
Rattus norvegicus [13] = assay: Amount of nonesterified fatty acids in obese Zucker rats at pre-treatment at a dose of 100 mg/kg/day; type: functional; how it was run: as §2
Rattus norvegicus [14] = assay: Amount of non-HDL-cholesterol in obese Zucker rats after 2 weeks of treatment at a dose of 0 mg/kg/day; type: functional; how it was run: as §3
Rattus norvegicus [15] = assay: Percentage change of triglycerides in obese female Zucker rats after 1 week of pre-treatment at a dose of 100 mg/kg/day; type: functional
How it was run: (§4)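 Female Zucker fatty rats [Crl:(Zuc)-faBR], 10–12 weeks old (400–500 g), acclimated 7 days and fed rodent chow. Dosed once daily by oral gavage in 20% EtOH/80% PEG-200 (v/v), at 0.25% of body weight, for 2 weeks. Blood taken after a 6-h fast: orbital plexus before dosing and at day 7, cardiac puncture at day 14. Serum lipoprotein cholesterol measured by Superose 6 gel filtration with on-line cholesterol detection. Values are % change from pretreatment, mean ± SEM.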

Rattus norvegicus [16] = assay: Percent decrease in triglycerides in obese Zucker rats after 1 week of treatment at a dose of 10 mg/kg/day; type: functional; design: scale not given: the % may be the effect or the level left
How it was run: (§5)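 Female Zucker fatty rats [Crl:(Zuc)-faBR], 10–12 weeks, 400–500 g, acclimated 7 days on chow. Compound or vehicle (20% EtOH/80% PEG-200) given by daily oral gavage for 2 weeks, 0–100 mg/kg/day. After a 6 h fast, blood was taken before dosing, at 1 wk and at 2 wk. Serum lipids, NEFA and insulin (ELISA) were measured; glucose by glucometer. HDL/non-HDL-C came from Superose 6 gel-filtration profiles. Values are % change from pretreatment, mean ± SEM.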

Rattus norvegicus [17] = assay: Percentage change of triglycerides in obese female Zucker rats after 2 weeks of pre-treatment at a dose of 100 mg/kg/day; type: functional; how it was run: as §4
Rattus norvegicus [18] = assay: Percent increase in triglycerides in obese Zucker rats after 2 weeks of treatment at a dose of 0 mg/kg/day; type: functional; how it was run: as §5
Rattus norvegicus [19] = assay: Amount of nonesterified fatty acids in obese Zucker rats after 1 week of treatment at a dose of 30 mg/kg/day; type: functional; how it was run: as §2
Rattus norvegicus [20] = assay: Percent decrease in triglycerides in obese Zucker rats after 2 weeks of treatment at a dose of 100 mg/kg/day; type: functional; design: scale not given: the % may be the effect or the level left; how it was run: as §5
Rattus norvegicus [21] = assay: Amount of HDL-cholesterol in obese Zucker rats after 1 week of treatment at a dose of 0 mg/kg/day; type: functional; how it was run: as §3
Rattus norvegicus [22] = assay: Amount of triglycerides in obese Zucker rats after 1 week of treatment at a dose of 100 mg/kg/day; type: functional; how it was run: as §2
Rattus norvegicus [23] = assay: Amount of HDL-cholesterol in obese Zucker rats at pre-treatment at a dose of 30 mg/kg/day; type: functional; how it was run: as §3
Rattus norvegicus [24] = assay: Amount of glucose in obese Zucker rats after 1 week of treatment at a dose of 10 mg/kg/day; type: functional
How it was run: (§6)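 Female Zucker fatty rats [Crl:(Zuc)-faBR], 10–12 weeks old (400–500 g), gavaged daily with vehicle (20% EtOH/80% PEG-200, 0.25% of body weight) or compound. After a 6-h fast, blood glucose was read by glucometer from tail-prick blood of unanesthetized rats before dosing and after 1 and 2 weeks. Values are mean ± SEM.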

Rattus norvegicus [25] = assay: Percent decrease in non-HDL-cholesterol in obese Zucker rats after 2 weeks of treatment at a dose of 100 mg/kg/day; type: functional; design: scale not given: the % may be the effect or the level left; how it was run: as §5
Rattus norvegicus [26] = assay: Percent increase in non-HDL-cholesterol in obese Zucker rats after 2 weeks of treatment at a dose of 0 mg/kg/day; type: functional; how it was run: as §5
Rattus norvegicus [27] = assay: Amount of glucose in obese Zucker rats after 1 week of treatment at a dose of 100 mg/kg/day; type: functional; how it was run: as §6
Rattus norvegicus [28] = assay: Amount of glucose in obese Zucker rats after 2 weeks of treatment at a dose of 30 mg/kg/day; type: functional; how it was run: as §6
Rattus norvegicus [29] = assay: Amount of insulin in obese Zucker rats after 1 week of treatment at a dose of 100 mg/kg/day; type: functional; how it was run: as §1
Rattus norvegicus [30] = assay: Percent increase in HDL-cholesterol in obese Zucker rats after 1 week of treatment at a dose of 10 mg/kg/day; type: functional; how it was run: as §5
Rattus norvegicus [31] = assay: Amount of non-HDL-cholesterol in obese Zucker rats after 1 week of treatment at a dose of 100 mg/kg/day; type: functional; how it was run: as §3

| Structure (SMILES) | IC50 [1] | Activity (Rattus norvegicus [2]) | Activity (Rattus norvegicus [3]) | Activity (Rattus norvegicus [4]) | Activity (Rattus norvegicus [5]) | Activity (Rattus norvegicus [6]) | Activity (Rattus norvegicus [7]) | Activity (Rattus norvegicus [8]) | Activity (Rattus norvegicus [9]) | Activity (Rattus norvegicus [10]) | Activity (Rattus norvegicus [11]) | Activity (Rattus norvegicus [12]) | Activity (Rattus norvegicus [13]) | Activity (Rattus norvegicus [14]) | Change (Rattus norvegicus [15]) | Change (Rattus norvegicus [17]) | Activity (Rattus norvegicus [19]) | Activity (Rattus norvegicus [20]) | Activity (Rattus norvegicus [21]) | Activity (Rattus norvegicus [22]) | other results |
| --- | --- | --- | --- | --- | --- | --- | --- | --- | --- | --- | --- | --- | --- | --- | --- | --- | --- | --- | --- | --- | --- |
| CC(C)(CCCCCC(=O)CCCCCC(C)(C)C(=O)O)C(=O)O | 3000 nM | 7.7 ng/mL | 6 ng/mL | 8.6 ng/mL | 9.8 ng/mL | 950 mg/dL | 905 mg/dL | 1119 mg/dL | 1.3 mg/dL | 78 mg/dL | 136 mg/dL | 1.3 mg/dL | 1.4 mg/dL | 28 mg/dL | -93% | -94% | 0.88 mg/dL | -92% | 66 mg/dL | 69 mg/dL | Activity (Rattus norvegicus [16]): -36%; Activity (Rattus norvegicus [18]): 25%; Activity (Rattus norvegicus [23]): 62 mg/dL; Activity (Rattus norvegicus [24]): 122 mg/dL; Activity (Rattus norvegicus [25]): -88%; Activity (Rattus norvegicus [26]): 40%; Activity (Rattus norvegicus [27]): 92 mg/dL; Activity (Rattus norvegicus [28]): 130 mg/dL; Activity (Rattus norvegicus [29]): 6.4 ng/mL; Activity (Rattus norvegicus [30]): 58% |
| CC(C)(CCCCC(=O)CCCCC(C)(C)C(=O)O)C(=O)O | 3000 nM | 8.5 ng/mL | 9.5 ng/mL | 10.4 ng/mL | 7.7 ng/mL | 130 mg/dL | 996 mg/dL | 1333 mg/dL | 1.5 mg/dL | 440 mg/dL | 47 mg/dL | 1.5 mg/dL | 1.2 mg/dL | 29 mg/dL | -75% | -69% | 1 mg/dL | -54% | 39 mg/dL | 383 mg/dL | Activity (Rattus norvegicus [31]): 18 mg/dL; Activity (Rattus norvegicus [23]): 34 mg/dL; Activity (Rattus norvegicus [24]): 105 mg/dL; Activity (Rattus norvegicus [25]): -29%; Activity (Rattus norvegicus [27]): 113 mg/dL; Activity (Rattus norvegicus [28]): 118 mg/dL; Activity (Rattus norvegicus [29]): 9 ng/mL |
| CC(C)(CO)CCCCC(=O)CCCCC(C)(C)CO | 4000 nM | 9.8 ng/mL | 11 ng/mL | 8.8 ng/mL | 9.3 ng/mL | 933 mg/dL | 755 mg/dL | 1114 mg/dL | 1.1 mg/dL | 702 mg/dL | 52 mg/dL | 1.2 mg/dL | 1.4 mg/dL | 30 mg/dL | -54% | -29% | 1.1 mg/dL | -33% | 39 mg/dL | 485 mg/dL | Activity (Rattus norvegicus [31]): 23 mg/dL; Activity (Rattus norvegicus [16]): -23%; Activity (Rattus norvegicus [18]): 18%; Activity (Rattus norvegicus [23]): 43 mg/dL; Activity (Rattus norvegicus [24]): 110 mg/dL; Activity (Rattus norvegicus [26]): 20%; Activity (Rattus norvegicus [27]): 120 mg/dL; Activity (Rattus norvegicus [28]): 120 mg/dL; Activity (Rattus norvegicus [29]): 10.9 ng/mL; Activity (Rattus norvegicus [30]): 13% |

— ChEMBL document CHEMBL1137992, “Long hydrocarbon chain keto diols and diacids that favorably alter lipid disorders in vivo” (J Med Chem, 2004)
